Tests used:
A2780/Taxol = experiment: Cytotoxicity against human A2780T cells assessed as reduction in cell viability at 10 uM incubated for 48 hrs by MTT assay; assay type: cell-based
Outline: (§1)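 Cells plated at 3~5 × 10^3 per well and allowed 24 h before exposure to compound or DMSO (negative control) for 48 h. A2780/T and KB-VIN were grown in DMEM/F12 with 10% FBS, and HUVEC, HOSEC and T29 in RPMI-1640 with 10% FBS, all at 37 °C under 5% CO₂. MTT was added for 4 h, formazan dissolved in DMSO and absorbance read at 490 nm. Inhibition was calculated relative to DMSO and blank.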

[1] = Cytotoxicity against human HOSEC cells assessed as reduction in cell viability at 10 uM incubated for 48 hrs by MTT assay; assay type: cell-based; details: hose; outline: as §1
HUVEC = experiment: Cytotoxicity against human HUVEC cells assessed as reduction in cell viability at 10 uM incubated for 48 hrs by MTT assay; assay type: cell-based
Outline: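 Cells plated at 3~5 × 10^3 per well and allowed 24 h before exposure to compound or DMSO (negative control) for 48 h. MTT was added for 4 h, formazan dissolved in DMSO and absorbance read at 490 nm. Inhibition was calculated relative to DMSO and blank.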

[2] = Reversal of multidrug resistance activity in P-gp overexpressing human A2780T cells assessed as potentiation of PTX-induced cytotoxicity by measuring reversal ratio at 10 uM incubated for 48 hrs in presence of paclitaxel by MTT assay; assay type: functional, A2780/Taxol
Outline: (§2)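 Resistant cells were plated at 3~5 × 10^3 per well, given 24 h, then co-treated with test compound plus a range of anticancer drug concentrations (PTX for A2780/T, VCR for KB-VIN, cisplatin for A2780/CDDP) or DMSO for 48 h. Read-out was by MTT, 4 h at 37 °C, with absorbance at 490 nm. Reversal ratio = IC50 (drug alone) / IC50 (drug with compound).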

[3] = Cytotoxicity against human T29 cells assessed as reduction in cell viability at 10 uM incubated for 48 hrs by MTT assay; assay type: cell-based; details: t29, 48 h; outline: as §1
[4] = Cytotoxicity against human KB-VIN cells assessed as reduction in cell viability at 10 uM incubated for 48 hrs by MTT assay; assay type: cell-based; outline: as §1
[5] = Reversal of multidrug resistance activity in P-gp overexpressing human KB-VIN cells assessed as potentiation of VCR-induced cytotoxicity by measuring reversal ratio at 10 uM incubated for 48 hrs in presence of VCR by MTT assay; assay type: functional; outline: as §2
[6] = Reversal of multidrug resistance activity in human A2780/CDDP cells assessed as potentiation of CDDP-induced cytotoxicity by measuring reversal ratio at 10 uM incubated for 48 hrs in presence of CDDP by MTT assay; assay type: functional; outline: as §2

## CCc1cc(=O)c2ccc(OC)c(COC(=O)Cc3ccccc3C)c2o1
A2780/Taxol
  Activity: Non-Toxic
[1]
  Activity: Non-Toxic
HUVEC
  Activity: Non-Toxic
[2]
  Ratio: 99
[3]
  Activity: Non-Toxic

## CCc1cc(=O)c2ccc(OC)c(COC(=O)c3cc(OC)c(OC)cc3OC)c2o1
A2780/Taxol
  Activity: Non-Toxic
[4]
  Activity: Non-Toxic
[5]
  Ratio: 579
[1]
  Activity: Non-Toxic
HUVEC
  Activity: Non-Toxic
[2]
  Ratio: 284
[3]
  Activity: Non-Toxic

## CCCCCc1ccc(C(=O)OCc2c(OC)ccc3c(=O)cc(CC)oc23)cc1
A2780/Taxol
  Activity: Non-Toxic
[1]
  Activity: Non-Toxic
HUVEC
  Activity: Non-Toxic
[2]
  Ratio: 173
[3]
  Activity: Non-Toxic

## CCc1cc(=O)c2ccc(OC(C)C)c(COC(=O)c3ccc(C#N)cc3)c2o1
A2780/Taxol
  Activity: Toxic
[1]
  Activity: Non-Toxic
HUVEC
  Activity: Non-Toxic
[2]
  Ratio: 10
[3]
  Activity: Non-Toxic

## CCc1cc(=O)c2ccc(OC)c(COC(=O)c3cccc(N(C)C)c3)c2o1
A2780/Taxol
  Activity: Non-Toxic
[4]
  Activity: Non-Toxic
[6]
  Ratio: 0.81
[5]
  Ratio: 234
[1]
  Activity: Non-Toxic
HUVEC
  Activity: Non-Toxic
[2]
  Ratio: 484
[3]
  Activity: Non-Toxic

## CCc1cc(=O)c2ccc(OC)c(COC(=O)c3ccc(OC)c(OC)c3)c2o1
A2780/Taxol
  Activity: Toxic
[4]
  Activity: Non-Toxic
[5]
  Ratio: 105
[1]
  Activity: Non-Toxic
HUVEC
  Activity: Non-Toxic
[2]
  Ratio: 260
[3]
  Activity: Non-Toxic

## CCc1cc(=O)c2ccc(OC(C)C)c(COC(=O)/C=C/c3ccc(OC)cc3)c2o1
A2780/Taxol
  Activity: Non-Toxic
[4]
  Activity: Non-Toxic
[6]
  Ratio: 0.97
[5]
  Ratio: 342
[1]
  Activity: Non-Toxic
HUVEC
  Activity: Non-Toxic
[2]
  Ratio: 490
[3]
  Activity: Non-Toxic

## CCc1cc(=O)c2ccc(OC)c(COC(=O)/C=C/c3ccccc3)c2o1
A2780/Taxol
  Activity: Non-Toxic
[4]
  Activity: Non-Toxic
[5]
  Ratio: 343
[1]
  Activity: Non-Toxic
HUVEC
  Activity: Non-Toxic
[2]
  Ratio: 427
[3]
  Activity: Non-Toxic

## CCc1cc(=O)c2ccc(OC(C)C)c(COC(=O)c3cc(OC)c(OC)c(OC)c3)c2o1
A2780/Taxol
  Activity: Non-Toxic
[6]
  Ratio: 0.99
[1]
  Activity: Non-Toxic
HUVEC
  Activity: Non-Toxic
[2]
  Ratio: 503
[3]
  Activity: Non-Toxic

## CCc1cc(=O)c2ccc(OC)c(COC(=O)c3ccc(F)cc3)c2o1
A2780/Taxol
  Activity: Non-Toxic
[1]
  Activity: Non-Toxic
HUVEC
  Activity: Non-Toxic
[2]
  Ratio: 53
[3]
  Activity: Non-Toxic

## CCOc1ccc2c(=O)cc(CC)oc2c1COC(=O)c1ccc(C#N)cc1
A2780/Taxol
  Activity: Toxic
[1]
  Activity: Non-Toxic
HUVEC
  Activity: Non-Toxic
[2]
  Ratio: 20
[3]
  Activity: Non-Toxic

## CCOc1ccc2c(=O)cc(CC)oc2c1COC(=O)c1cc(OC)c(OC)cc1OC
A2780/Taxol
  Activity: Non-Toxic
[6]
  Ratio: 0.88
[1]
  Activity: Non-Toxic
HUVEC
  Activity: Non-Toxic
[2]
  Ratio: 457
[3]
  Activity: Non-Toxic

## CCc1cc(=O)c2ccc(OC)c(COC(=O)c3ccc(C(C)(C)C)cc3)c2o1
A2780/Taxol
  Activity: Toxic
[1]
  Activity: Non-Toxic
HUVEC
  Activity: Non-Toxic
[2]
  Ratio: 158
[3]
  Activity: Non-Toxic

## CCc1cc(=O)c2ccc(OC)c(COC(=O)c3c(F)cccc3F)c2o1
A2780/Taxol
  Activity: Non-Toxic
[1]
  Activity: Non-Toxic
HUVEC
  Activity: Non-Toxic
[2]
  Ratio: 43
[3]
  Activity: Non-Toxic

## CCc1cc(=O)c2ccc(OC)c(COC(=O)c3ccc(Cl)c([N+](=O)[O-])c3)c2o1
A2780/Taxol
  Activity: Non-Toxic
[1]
  Activity: Toxic
HUVEC
  Activity: Non-Toxic
[2]
  Ratio: 14
[3]
  Activity: Toxic

## CCc1cc(=O)c2ccc(OC)c(COC(=O)c3ccc(N)c(C)c3)c2o1
A2780/Taxol
  Activity: Non-Toxic
[1]
  Activity: Non-Toxic
HUVEC
  Activity: Non-Toxic
[2]
  Ratio: 177
[3]
  Activity: Non-Toxic

## CCCc1ccc(C(=O)OCc2c(OC)ccc3c(=O)cc(CC)oc23)cc1
A2780/Taxol
  Activity: Toxic
[1]
  Activity: Non-Toxic
HUVEC
  Activity: Non-Toxic
[2]
  Ratio: 36
[3]
  Activity: Non-Toxic

## CCc1cc(=O)c2ccc(OC(C)C)c(COC(=O)/C=C/c3ccccc3)c2o1
A2780/Taxol
  Activity: Non-Toxic
[4]
  Activity: Non-Toxic
[6]
  Ratio: 0.81
[5]
  Ratio: 466
[1]
  Activity: Non-Toxic
HUVEC
  Activity: Non-Toxic
[2]
  Ratio: 685
[3]
  Activity: Non-Toxic

## CCc1cc(=O)c2ccc(OC)c(COC(=O)/C=C/c3ccc(Cl)cc3)c2o1
A2780/Taxol
  Activity: Non-Toxic
[1]
  Activity: Non-Toxic
HUVEC
  Activity: Non-Toxic
[2]
  Ratio: 53
[3]
  Activity: Non-Toxic

## CCc1cc(=O)c2ccc(OC)c(COC(=O)c3ccccc3[N+](=O)[O-])c2o1
A2780/Taxol
  Activity: Non-Toxic
[1]
  Activity: Non-Toxic
HUVEC
  Activity: Non-Toxic
[2]
  Ratio: 172
[3]
  Activity: Non-Toxic

## CCc1cc(=O)c2ccc(OC)c(COC(=O)Cc3cc(OC)c(OC)c(OC)c3)c2o1
A2780/Taxol
  Activity: Toxic
[1]
  Activity: Non-Toxic
HUVEC
  Activity: Non-Toxic
[2]
  Ratio: 54
[3]
  Activity: Non-Toxic

## CCc1cc(=O)c2ccc(OC)c(COC(=O)c3ccccc3Br)c2o1
A2780/Taxol
  Activity: Toxic
[1]
  Activity: Non-Toxic
HUVEC
  Activity: Non-Toxic
[2]
  Ratio: 23
[3]
  Activity: Non-Toxic

## CCc1cc(=O)c2ccc(OC)c(COC(=O)Cc3ccc(Cl)cc3)c2o1
A2780/Taxol
  Activity: Non-Toxic
[1]
  Activity: Non-Toxic
HUVEC
  Activity: Non-Toxic
[2]
  Ratio: 89
[3]
  Activity: Non-Toxic

## CCc1cc(=O)c2ccc(OC)c(COC(=O)/C=C/c3ccc(OC)cc3)c2o1
A2780/Taxol
  Activity: Toxic
[4]
  Activity: Non-Toxic
[5]
  Ratio: 420
[1]
  Activity: Toxic
HUVEC
  Activity: Non-Toxic
[2]
  Ratio: 414
[3]
  Activity: Toxic

## CCc1cc(=O)c2ccc(OC)c(COC(=O)c3cc(OC)c(OC)c(OC)c3)c2o1
A2780/Taxol
  Activity: Non-Toxic
[4]
  Activity: Non-Toxic
[6]
  Ratio: 0.81
[5]
  Ratio: 424
[1]
  Activity: Non-Toxic
HUVEC
  Activity: Non-Toxic
[2]
  Ratio: 537
[3]
  Activity: Non-Toxic

## CCc1cc(=O)c2ccc(OC)c(COC(=O)c3cc([N+](=O)[O-])ccc3Cl)c2o1
A2780/Taxol
  Activity: Non-Toxic
[1]
  Activity: Non-Toxic
HUVEC
  Activity: Non-Toxic
[2]
  Ratio: 57
[3]
  Activity: Non-Toxic

## CCc1cc(=O)c2ccc(OC)c(COC(=O)c3ccc(C#N)cc3)c2o1
A2780/Taxol
  Activity: Non-Toxic
[1]
  Activity: Toxic
HUVEC
  Activity: Non-Toxic
[2]
  Ratio: 8
[3]
  Activity: Toxic

## CCc1cc(=O)c2ccc(OC)c(COC(=O)c3cccc(OC)c3)c2o1
A2780/Taxol
  Activity: Non-Toxic
[1]
  Activity: Non-Toxic
HUVEC
  Activity: Non-Toxic
[2]
  Ratio: 147
[3]
  Activity: Non-Toxic

## CCc1cc(=O)c2ccc(OC)c(COC(=O)c3ccc(Cl)cc3Cl)c2o1
A2780/Taxol
  Activity: Non-Toxic
[1]
  Activity: Non-Toxic
HUVEC
  Activity: Non-Toxic
[2]
  Ratio: 126
[3]
  Activity: Non-Toxic

## CCOc1ccc2c(=O)cc(CC)oc2c1COC(=O)c1cc(OC)c(OC)c(OC)c1
A2780/Taxol
  Activity: Non-Toxic
[4]
  Activity: Non-Toxic
[6]
  Ratio: 1.05
[5]
  Ratio: 248
[1]
  Activity: Non-Toxic
HUVEC
  Activity: Non-Toxic
[2]
  Ratio: 457
[3]
  Activity: Non-Toxic

Reference: ChEMBL document CHEMBL4706532, “New Seco-DSP derivatives as potent chemosensitizers” (Eur J Med Chem, 2020)
